Experimental data collected from several papers.
Lines come from different studies, so protocols differ.

| Compound | test | test system | setting | measurement | result |
| --- | --- | --- | --- | --- | --- |
| CCOC(=O)c1cc(Cl)cc(NC(=O)c2sc(Cl)cc2S(=O)(=O)N(C)c2ccc(OCC)c(OC)c2)c1 | – | male C57BL/6 mouse, brain | intraperitoneal, 10 mg/kg | MRT(0-inf) | 3.28 h |
| NC(=O)N1c2ccccc2C=Cc2ccccc21 | metabolic stability | human, liver microsomes | 1 µM | half-life | > 3 h |
| CSc1nccc(C(=O)N[C@@H](CCC(=O)O)C(=O)N[C@@H](Cc2ccc3ccccc3c2)C(=O)N[C@@H](CC(C)C)C(=O)NC2CC2c2ccccc2)n1 (stereo partly shown) | metabolic stability | human, plasma | – | half-life | 36.9 h |
| CC(=O)O[C@@]12CO[C@@H]1C[C@H](O)[C@@]1(C)C(=O)[C@H](O)C3=C(C)[C@@H](OC(=O)[C@H](O)[C@@H](NC(=O)OC(C)(C)C)c4ccccc4)C[C@@](O)([C@@H](OC(=O)c4ccccc4)[C@H]21)C3(C)C | – | male Kunming mouse, liver | oral, 20 mg/kg | MRT | 5.7 h |
| O=[N+]([O-])c1ccc(-c2ccc(O)cc2)c2cccnc12 | – | male CD-1 mouse, plasma | intravenous, 1 mg/kg | MRT(0-inf) | 0.11 h |
| COc1cc(C(=O)OCCCN2CCCN(CCCOC(=O)c3cc(OC)c(OC)c(OC)c3)CC2)cc(OC)c1OC | – | male CD-1 mouse, brain | subcutaneous | MRT(0-inf) | 1.72 h |
| CCC(CC)COC(=O)[C@H](C)N[P@](=O)(OC[C@@H]1C[C@@H](O)[C@H](n2cnc3c(N)ncnc32)O1)Oc1ccccc1 | metabolic stability | human, liver microsomes | 1 µM | half-life | 0.0137 h |
| CCN1CCN(Cc2ccc(NC(=O)c3ccc(C)c(NC(=O)c4cncc(-c5cccs5)c4)c3)cc2C(F)(F)F)CC1 | – | mouse, plasma | intraperitoneal, 15 mg/kg, single dose | MRT | 3.09 h |
| CCOc1ccc(N(C)S(=O)(=O)c2cc(Cl)sc2C(=O)Nc2cc(Cl)cc(C(=O)O)c2)cc1OC | – | male C57BL/6 mouse, plasma | intraperitoneal, 10 mg/kg | MRT(0-inf) | 0.781 h |
| C=CS(=O)(=O)c1ccc(Nc2nc(OCC3CCCCC3)c3nc[nH]c3n2)cc1 | – | male BALB/c mouse, plasma | intravenous, 20 mg/kg, single dose | MRT(0-t) | 0.71 h |
